Results published in ChEMBL document CHEMBL1145991 (J Med Chem, 2003).
Blank lines part the entries; values can stand above or below the compound they belong to.

Experiments:
Conditions in all cases: Aorta
[1] = In vitro maximal vasorelaxation of endothelium-denuded rat aortic rings, expressed as percentage contractile tension.; assay type: functional
Summary of the method: (§1)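 Thoracic aortic rings were taken from male normotensive Wistar rats (250–350 g) and equilibrated for 60 min. Rings relaxing ≥10% to ACh 10 μM after NE 1 μM precontraction were discarded. Rings were contracted with KCl 20 mM, then 3-fold increasing concentrations were added cumulatively. Efficacy is the maximal relaxation as % of KCl tone, or the response at the 0.1 mM limit concentration. Mean ± standard error of 5–10 experiments.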

[2] = In vitro maximal vasorelaxing effect evoked on endothelium-denuded rat aortic rings in the presence of 1 uM glibenclamide; assay type: functional
Summary of the method: (§2)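 Glibenclamide 1 μM was added to endothelium-denuded male Wistar rat aortic rings before the 20 mM KCl contraction. Compound was then added cumulatively in 3-fold increasing concentrations, and relaxation was expressed relative to the KCl tone. Student t test against control, P < 0.05. Mean ± standard error, 5–10 experiments.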

[3] = In vitro vasorelaxing effect evoked on endothelium-denuded rat aortic rings in the presence of 1 uM glibenclamide; assay type: functional, tissue-based; summary of the method: as §2
[4] = In vitro maximal vasorelaxing effect evoked on endothelium-denuded rat aortic rings was expressed as percentage contractile tension in the presence of 60 mM KCl
[5] = In vitro vasorelaxing effect evoked on endothelium-denuded rat aortic rings in the presence of 1 uM glibenclamide
[6] = In vitro vasorelaxing effect evoked on endothelium-denuded rat aortic rings expressed as potency significantly different from respective control; assay type: functional, tissue-based
[7] = In vitro vasorelaxing effect evoked on endothelium-denuded rat aortic rings expressed as percentage efficacy (%) recorded in the presence of 1 uM glibenclamide
Rattus norvegicus [8] = species on record: Rattus norvegicus; experiment: In vitro maximal vasorelaxing effect evoked on endothelium-denuded rat aortic rings was expressed as percentage contractile tension; The compound was ineffective; assay type: functional, tissue-based; summary of the method: as §1
Rattus norvegicus [9] = species on record: Rattus norvegicus; experiment: In vitro vasorelaxing effect evoked on endothelium-denuded rat aortic rings expressed as half reduction of the contractile tone; The compound was ineffective; assay type: functional, tissue-based

IC50 [3]: 93.3 nM
SMILES: CC(=O)NN1CC(C)(C)Sc2ccc([N+](=O)[O-])cc21
Emax [1]: 92%
Emax [2]: 95%
Emax [4]: 24%

SMILES: CC1(C)CN(N2CCCCC2=O)c2cc(Br)ccc2S1
Emax [1]: 100%

SMILES: C=CCN1CC(C)(C)Sc2ccc(C(F)(F)F)cc21
Emax [1]: 97%

SMILES: CC1(C)CN(N2CCCC2=O)c2cc(Br)ccc2[S+]1[O-] (stereo not drawn)
Emax [1]: 96%

IC50 [3]: 69.2 nM
SMILES: CC1(C)CN(C2=CCCC2=O)c2cc(C#N)ccc2S1
Emax [1]: 95%
Emax [2]: 100%
Emax [4]: 18%

IC50 [5]: 525 nM
SMILES: CC1(C)CN(C2=CCCC2=O)c2cc(Br)ccc2S1
Emax [1]: 99%
Emax [2]: 92%
Emax [4]: 28%

IC50 [3]: 417 nM
SMILES: CC1(C)CN(C2=CCCC2=O)c2cc([N+](=O)[O-])ccc2S1
Emax [1]: 98%
Emax [2]: 90%
Emax [4]: 26%

SMILES: CC(=O)N1CC(C)(C)Sc2ccc(Br)cc21
Emax [1]: 100%

SMILES: CC1(C)CN(N2CCCC2=O)c2cc(C#N)ccc2S1
Emax [1]: 98%

SMILES: CC(=O)NN1CC(C)(C)Sc2ccc(Br)cc21
Emax [1]: 100%

SMILES: CC1(C)CN(N2CCCC2=O)c2cc([N+](=O)[O-])ccc2S1
Emax [1]: 91%

IC50 [6]: 28200 nM
SMILES: CC1(C)Sc2ccc(C(F)(F)F)cc2NC1=O
Emax [7]: 81%

IC50 [3]: 437 nM
SMILES: CC1(C)CN(C2=CCCC2=O)c2cc(C(F)(F)F)ccc2S1
Emax [1]: 99%
Emax [2]: 87%
Emax [4]: 35%

SMILES: CC1(C)CN(N2CCCC2=O)c2cc(Br)ccc2S1(=O)=O
Emax [1]: 100%

IC50 [3]: 2400 nM
SMILES: CC1(C)CN(N2CCCC2=O)c2cc(Br)ccc2S1
Emax [1]: 100%
Emax [2]: 99%
Emax [4]: 30%

SMILES: CC1(C)Oc2ccc(C#N)cc2[C@@H](N2CCCC2=O)[C@@H]1O [LEVCROMAKALIM]
Emax [1]: 100%

SMILES: CC(=O)N1CC(C)(C)Sc2ccc([N+](=O)[O-])cc21
NE (Rattus norvegicus [8]): Ineffective
NE (Rattus norvegicus [9]): Ineffective

SMILES: CC1(C)CN(NC(=O)c2cccc(F)c2)c2cc(Br)ccc2S1
Emax [1]: 95%
Emax [2]: 58%

IC50 [3]: 302 nM
SMILES: CC1(C)CN(NC(=O)c2cccc(F)c2)c2cc([N+](=O)[O-])ccc2S1
Emax [1]: 91%
Emax [2]: 93%
Emax [4]: 15%
